Source: ChEMBL document CHEMBL5523690, “Synergistic effect of tryptamine-urea derivatives to overcome the chromosomally-mediated colistin resistance in Klebsiella pneumoniae” (Bioorg Med Chem, 2024)

Columns and labels:
Escherichia coli [1] = assay: Antibacterial activity against colistin resistant Escherichia coli A50 harboring mcr-1 gene assessed as inhibition of visible bacterial growth measured after 20 hrs under aerobic condition by two fold serial dilution assay; type: functional
Pseudomonas aeruginosa [2] = assay: Antibacterial activity against chromosomally-mediated colistin resistant Pseudomonas aeruginosa 1002 assessed as inhibition of visible bacterial growth measured after 20 hrs under aerobic condition by two fold serial dilution assay; type: functional
Pseudomonas aeruginosa [3] = assay: Antibacterial activity against chromosomally-mediated colistin resistant Pseudomonas aeruginosa 15080 assessed as inhibition of visible bacterial growth measured after 20 hrs under aerobic condition by two fold serial dilution assay; type: functional
Erythrocyte [4] = assay: Hemolytic activity in sheep RBC assessed as RBC deformation at 25 uM measured after 1 hr in presence of colistin by fluorescence microscopic analysis; type: toxicity, cell-based, Ovis aries
How it was run: (§1)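 PBS-washed sheep erythrocytes were exposed to compound in PBS at 25–800 µM, or 25 µM plus colistin 1 µg/mL. Each reaction held 5% (v/v) RBCs and 5% (v/v) DMSO, incubated 1 h at 37 °C with 100 rpm agitation, then centrifuged at 1000 g, 4 °C. Cell shape was examined by optical microscopy. Triplicates.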

Pseudomonas aeruginosa [5] = assay: Antibacterial activity against chromosomally-mediated colistin resistant Pseudomonas aeruginosa 10039 assessed as inhibition of visible bacterial growth measured after 20 hrs under aerobic condition by two fold serial dilution assay; type: functional
Escherichia coli [6] = assay: Antibacterial activity against colistin resistant Escherichia coli NTCC 13846 harboring mcr-1 gene assessed as inhibition of visible bacterial growth measured after 20 hrs under aerobic condition by two fold serial dilution assay; type: functional
Escherichia coli [7] = assay: Colistin adjuvant activity against colistin-resistant Escherichia coli A50 assessed as colistin MIC by measuring potentiation fold incubated for 24 hrs under aerobic condition by two fold serial dilution method relative to colistin alone; type: functional
Erythrocyte [8] = assay: Hemolytic activity in sheep RBC assessed as hemolysis at 25 uM measured after 1 hr by fluorescence microscopic analysis; type: toxicity, cell-based, Ovis aries
How it was run: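 Sheep erythrocytes, PBS-washed, were treated at 5% (v/v) with compound (25–800 µM) in 5% (v/v) DMSO for 1 h at 37 °C, shaking at 100 rpm. Controls were 0.5% Triton X-100 (positive) and PBS (negative). After centrifugation at 1000 g, 4 °C, hemolysis was assessed visually and by absorbance (750–600 nm) as percent RBC survival. Triplicate.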

Erythrocyte [9] = assay: Hemolytic activity in sheep RBC assessed as RBC deformation at 800 uM measured after 1 hr by fluorescence microscopic analysis; type: toxicity, cell-based, Ovis aries; how it was run: as §1
Klebsiella pneumoniae [10] = assay: Antibacterial activity against chromosomally-mediated resistant Klebsiella pneumoniae BA03057 assessed as inhibition of visible bacterial growth measured after 20 hrs under aerobic condition by two fold serial dilution assay; type: functional
Klebsiella pneumoniae [11] = assay: Antibacterial activity against Klebsiella pneumoniae ATCC700603 assessed as inhibition of visible bacterial growth measured after 20 hrs under aerobic condition by two fold serial dilution assay; type: functional
How it was run: (§2)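 Broth microdilution following EUCAST. Compound was tested at final well concentrations of 0.25–128 µg/mL against 5.10^5 CFU/mL inoculum, incubated 20 h at 37 °C aerobically. MIC was taken as the lowest concentration with no visible growth. There were three independent experiments per strain.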

Klebsiella pneumoniae [12] = assay: Synergistic antibacterial activity against Klebsiella pneumoniae BA03057 assessed as fractional inhibitory concentration index incubated for 24 hrs under aerobic condition in presence of colistin by checkerboard assay; type: functional
How it was run: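 Checkerboard against KP BA03057 at 5.10^5 CFU/mL. Colistin was two-fold diluted 0–64 µg/mL across compound two-fold diluted 0–100 µM. Plates were incubated 24 h at 37 °C aerobically and absorbance read at 600 nm. FICI = MIC(compound, combined)/MIC(compound alone) + MIC(colistin, combined)/MIC(colistin alone), with synergy at FICI < 0.5. Plates were run in duplicate.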

Pseudomonas aeruginosa [13] = assay: Antibacterial activity against Pseudomonas aeruginosa ATCC27853 assessed as inhibition of visible bacterial growth measured after 20 hrs under aerobic condition by two fold serial dilution assay; type: functional; how it was run: as §2
Escherichia coli [14] = assay: Antibacterial activity against Escherichia coli ATCC25922 assessed as inhibition of visible bacterial growth measured after 20 hrs under aerobic condition by two fold serial dilution assay; type: functional; how it was run: as §2
[15] = Hemolytic activity in sheep RBC assessed as survival rate at 25 uM measured after 1 hr in presence of colistin by fluorescence microscopic analysis relative to control; type: toxicity, cell-based, Ovis aries, Erythrocyte; conditions: sheep red blood cells (erythrocytes), read-out: Survival
How it was run: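 Washed sheep erythrocytes in PBS, 5% (v/v) final with 5% (v/v) DMSO, given 25 µM agent plus colistin 1 µg/mL; 1 h at 37 °C, shaking 100 rpm; Triton X-100 0.5% positive and PBS negative controls; cells spun off at 1000 g, 4 °C; absorbance (750–600 nm) read as % RBC survival; triplicate; shape checked by optical microscopy.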

Escherichia coli [16] = assay: Colistin adjuvant activity against colistin-resistant Escherichia coli A50 assessed as antibacterial effect by measuring colistin MIC incubated for 24 hrs under aerobic condition by two fold serial dilution method; type: functional
Klebsiella pneumoniae [17] = assay: Colistin adjuvant activity against colistin-resistant Klebsiella pneumoniae BA03057 assessed as antibacterial effect by measuring colistin MIC incubated for 24 hrs under aerobic condition by two fold serial dilution method; type: functional
Erythrocyte [18] = assay: Hemolytic activity in sheep RBC assessed as hemolysis at 1600 uM measured after 1 hr by fluorescence microscopic analysis; type: toxicity, cell-based, Ovis aries

## O=C(NCCc1c[nH]c2ccccc12)Nc1cccc(F)c1
Escherichia coli [1]
  MIC: > 128 µg/mL
Pseudomonas aeruginosa [2]
  MIC: > 128 µg/mL
Pseudomonas aeruginosa [3]
  MIC: > 128 µg/mL
Erythrocyte [4]
  Activity: Non-Toxic
Pseudomonas aeruginosa [5]
  MIC: > 128 µg/mL
Escherichia coli [6]
  MIC: > 128 µg/mL
Escherichia coli [7]
  fold change (FC): 0.5
Erythrocyte [8]
  Activity: Non-Toxic
Erythrocyte [9]
  Activity: Non-Toxic
Klebsiella pneumoniae [10]
  MIC: > 128 µg/mL
Klebsiella pneumoniae [11]
  MIC: > 128 µg/mL
Klebsiella pneumoniae [12]
  fractional inhibitory concentration index (FICI): 0.073
Pseudomonas aeruginosa [13]
  MIC: > 128 µg/mL
Escherichia coli [14]
  MIC: > 128 µg/mL
[15]
  viability at 1 h, 25 µM: 96%
Escherichia coli [16]
  MIC: 4 µg/mL
Klebsiella pneumoniae [17]
  MIC: 1 µg/mL
Erythrocyte [18]
  Activity: Non-Toxic
